One assay is filed under the species Cavia porcellus. Description: Percent maximal inhibition (Emax) was measured using guinea pig ileum assay (GPI). It is filed as functional.
Assay [1] deals with T1, Mu-type opioid receptor (Rattus norvegicus, UniProt P33535). Description: Inhibitory activity measured against [3H]CTOP (Opioid receptor mu 1) in rat brain using radioreceptor binding assays. It is filed as tissue-based. The essentials:
(§1)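 Male Sprague-Dawley rat whole brain minus cerebellum, homogenised and washed three times (30 min at 25 °C in 50 mM Tris) to remove endogenous opioids. Homogenate at 0.5% final was incubated with 0.5 nM [3H]CTOP in 50 mM Tris-HCl pH 7.4 containing 5 mM MgCl2 and BSA 1 mg/mL for 120 min at 25 °C. Nonspecific binding was defined with 1 μM naltrexone. Bound ligand was collected by filtration and counted by scintillation; duplicates, 2–4 experiments.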

Assay [2] deals with Delta-type opioid receptor (Mus musculus, UniProt P32300). Put plainly: Inhibitory activity measured against Opioid receptor delta 1 using mouse vas deference assay (MVD). The essentials: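 Vas deferens from male ICR mice (25–30 g) in magnesium-free oxygenated Krebs bicarbonate at 37 °C under 0.5 g tension. Electrical stimulation at 0.1 Hz with 2.0-ms pulses at supramaximal voltage. Agonist contact was 3 min.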

In assay [3] the target is T2, Delta-type opioid receptor (Rattus norvegicus, UniProt P33533). Put plainly: Inhibitory activity measured against [3H]DPDPE (Opioid receptor delta 1 ligand) in rat brain using radioreceptor binding assays. It is filed as tissue-based. The essentials: (§2)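 Male Sprague-Dawley rat brain membranes (minus cerebellum), washed three times to remove endogenous opioids. Specific binding was defined as that displaced by 1 μM naltrexone. Filtration and scintillation counting; duplicates, 2–4 experiments.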

The target of assay [4] is T1, Mu-type opioid receptor. Put plainly: Binding affinity measured against [3H]CTOP (Opioid receptor mu 1) in rat brain using radioreceptor binding assays. It is filed as tissue-based. The essentials: as §1
In assay [5] the target is T2, Delta-type opioid receptor. Description: Binding affinity measured against [3H]DPDPE (Opioid receptor delta 1 ligand) in rat brain using radioreceptor binding assays. The class given is tissue-based. The essentials:
as §2

The target in assay [6] is Mu-type opioid receptor (Cavia porcellus, UniProt P97266). Put plainly: Inhibitory activity measured against Opioid receptor mu 1 using guinea pig ileum assay (GPI). The class given is tissue-based. The essentials: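 Longitudinal muscle-myenteric plexus from the ileum of male Hartley guinea pigs (150–400 g) in oxygenated Krebs bicarbonate at 37 °C under 1 g tension. Electrical stimulation at 0.1 Hz with 0.4-ms pulses at supramaximal voltage. Agonist exposure was 3 min, followed by rinse and 8 min re-equilibration. Percent inhibition of contraction was fitted to a logistic equation for IC50; duplicates, 2–4 experiments.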

Molecules are shown by their SMILES.

Sequence of Mu-type opioid receptor (Cavia porcellus, UniProt P97266) (P97266 whole entry): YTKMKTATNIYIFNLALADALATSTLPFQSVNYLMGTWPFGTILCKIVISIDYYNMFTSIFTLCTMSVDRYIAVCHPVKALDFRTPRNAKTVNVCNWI
Sequence of Delta-type opioid receptor (Mus musculus, UniProt P32300) (P32300 whole entry): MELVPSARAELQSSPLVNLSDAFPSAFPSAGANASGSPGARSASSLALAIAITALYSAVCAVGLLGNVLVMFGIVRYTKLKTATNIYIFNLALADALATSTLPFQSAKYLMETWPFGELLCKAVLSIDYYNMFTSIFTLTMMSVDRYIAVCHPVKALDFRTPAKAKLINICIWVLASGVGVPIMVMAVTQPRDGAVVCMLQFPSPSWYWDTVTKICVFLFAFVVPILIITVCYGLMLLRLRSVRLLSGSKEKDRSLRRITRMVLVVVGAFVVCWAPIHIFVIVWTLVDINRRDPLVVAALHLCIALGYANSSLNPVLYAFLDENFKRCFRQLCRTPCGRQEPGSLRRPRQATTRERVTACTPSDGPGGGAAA
T1 sequence (P33535 whole entry): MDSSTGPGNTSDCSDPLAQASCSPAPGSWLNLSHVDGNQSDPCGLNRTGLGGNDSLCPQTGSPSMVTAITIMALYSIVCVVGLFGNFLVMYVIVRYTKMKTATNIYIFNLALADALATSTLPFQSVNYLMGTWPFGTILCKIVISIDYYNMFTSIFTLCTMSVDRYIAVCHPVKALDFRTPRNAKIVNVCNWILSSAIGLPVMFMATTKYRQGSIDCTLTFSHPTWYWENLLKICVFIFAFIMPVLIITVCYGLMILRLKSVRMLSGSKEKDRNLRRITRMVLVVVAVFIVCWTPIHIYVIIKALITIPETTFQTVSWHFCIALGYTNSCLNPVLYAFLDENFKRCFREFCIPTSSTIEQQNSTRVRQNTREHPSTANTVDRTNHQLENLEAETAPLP
T2 sequence (P33533 whole entry): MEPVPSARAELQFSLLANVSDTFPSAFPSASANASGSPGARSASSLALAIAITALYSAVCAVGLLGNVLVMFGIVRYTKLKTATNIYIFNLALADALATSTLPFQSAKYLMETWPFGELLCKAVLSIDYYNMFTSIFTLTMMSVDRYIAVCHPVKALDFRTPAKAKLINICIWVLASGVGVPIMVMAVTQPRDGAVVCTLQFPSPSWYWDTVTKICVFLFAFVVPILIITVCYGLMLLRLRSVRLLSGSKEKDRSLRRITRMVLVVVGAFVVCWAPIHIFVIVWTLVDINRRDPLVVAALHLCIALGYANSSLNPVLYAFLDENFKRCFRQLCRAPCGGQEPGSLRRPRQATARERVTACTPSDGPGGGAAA

In the assay filed under Cavia porcellus, `C[C@H](c1ccccc1)[C@H]1NC(=O)CNC(=O)[C@H](NC(=O)[C@@H](N)Cc2ccc(O)cc2)C(C)(C)SSC(C)(C)[C@H](C(=O)O)NC1=O` gave an E max of 100%.

In general, IC50 refers to the midpoint of a concentration-inhibition curve. Read a high IC50 as a need for much substance. A word on the Ki: it is the dissociation constant of the complex between target and ligand, obtained from inhibition or displacement. Read a high Ki as a looser hold on the target. Take `C[C@H](c1ccc([N+](=O)[O-])cc1)[C@@H]1NC(=O)CNC(=O)[C@H](NC(=O)[C@@H](N)Cc2ccc(O)cc2)C(C)(C)SSC(C)(C)[C@H](C(=O)O)NC1=O` [listing 1 of 2 here]: the IC50 at Mu-type opioid receptor [1] is 105 nM; in assay [2], 27 nM; in assay [3], 4.2 nM; against Mu-type opioid receptor [6], 2700 nM. Further, the Ki was found to be 24 nM at Mu-type opioid receptor [4] and 3.4 nM in assay [5].

In the assay filed under Cavia porcellus, `C[C@H](c1ccc([N+](=O)[O-])cc1)[C@@H]1NC(=O)CNC(=O)[C@H](NC(=O)[C@@H](N)Cc2ccc(O)cc2)C(C)(C)SSC(C)(C)[C@H](C(=O)O)NC1=O` [listing 2 of 2 here] registered an E max of 74%.

With `C[C@@H](c1ccccc1)[C@H]1NC(=O)CNC(=O)[C@H](NC(=O)[C@@H](N)Cc2ccc(O)cc2)C(C)(C)SSC(C)(C)[C@H](C(=O)O)NC1=O`, the E max in the assay listed under Cavia porcellus was 100%.

With `C[C@@H](c1ccc([N+](=O)[O-])cc1)[C@H]1NC(=O)CNC(=O)[C@H](NC(=O)[C@@H](N)Cc2ccc(O)cc2)C(C)(C)SSC(C)(C)[C@H](C(=O)O)NC1=O` [listing 1 of 2 here], the IC50 at Mu-type opioid receptor [1] was 1020 nM; in assay [2] it was 1790 nM; in assay [3] it was 222 nM; against Mu-type opioid receptor [6], 12300 nM. In addition, the Ki on Mu-type opioid receptor [4] is 240 nM; in assay [5], 180 nM.

`C[C@@H](c1ccc([N+](=O)[O-])cc1)[C@H]1NC(=O)CNC(=O)[C@H](NC(=O)[C@@H](N)Cc2ccc(O)cc2)C(C)(C)SSC(C)(C)[C@H](C(=O)O)NC1=O` [listing 2 of 2 here] came in with an E max in the assay filed under Cavia porcellus of 66%.

As for `C[C@H](c1ccccc1)[C@@H]1NC(=O)CNC(=O)[C@H](NC(=O)[C@@H](N)Cc2ccc(O)cc2)C(C)(C)SSC(C)(C)[C@H](C(=O)O)NC1=O` (stereo in doubt; 4), in the assay listed under Cavia porcellus, the E max was determined as 56%.

With `C[C@H](c1ccc([N+](=O)[O-])cc1)[C@H]1NC(=O)CNC(=O)[C@@H](NC(=O)[C@@H](N)Cc2ccc(O)cc2)C(C)(C)SSC(C)(C)[C@@H](C(=O)O)NC1=O` (stereo in doubt; 6), the E max in the assay filed under Cavia porcellus is listed as 73%. The IC50 worked out at 2200 nM on Mu-type opioid receptor [1], 4.59 nM in assay [2], 6.89 nM in assay [3] and 25700 nM against Mu-type opioid receptor [6]. Moreover, the Ki at Mu-type opioid receptor [4] is 530 nM; in assay [5], 5.5 nM.

Take `C[C@H](c1ccc([N+](=O)[O-])cc1)[C@H]1NC(=O)CNC(=O)[C@@H](NC(=O)[C@@H](N)Cc2ccc(O)cc2)C(C)(C)SSC(C)(C)[C@@H](C(=O)O)NC1=O` (stereo in doubt; 7): the IC50 at Mu-type opioid receptor [1] is greater than 10000 nM; in assay [2] it was 630 nM; in assay [3], 226 nM; at Mu-type opioid receptor [6], greater than 10000 nM. The same compound came in with a Ki in assay [5] of 180 nM.

For the origin of these results see ChEMBL document CHEMBL1125258, “Topographically designed analogues of [D-Pen,D-Pen5]enkephalin” (J Med Chem, 1991).
